Results taken from publication PMC8010999 (Journal of medicinal chemistry, 2020).

Legend:
rhMMP-7 = target: T1, rhMMP-7 (Homo sapiens, UniProt P09237); test: MMP affinity determination; assay type: biochemical; conditions: relative to CGA
T1 sequence (P09237 95-267): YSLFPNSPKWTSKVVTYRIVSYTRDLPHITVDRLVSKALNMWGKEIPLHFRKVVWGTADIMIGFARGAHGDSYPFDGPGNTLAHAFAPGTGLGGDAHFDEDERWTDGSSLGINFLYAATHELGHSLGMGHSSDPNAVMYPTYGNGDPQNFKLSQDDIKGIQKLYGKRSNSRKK
Method in brief: (§1)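 Inhibition constants were derived from the kinetic effect of the test compound on MMP cleavage of the fluorogenic substrate Mca-Lys-Pro-Leu-Gly-Leu-Dpa-Ala-Arg-NH2. Conditions: 50 mM Tris/HCl pH 6.8, 10 mM CaCl2, 25 °C, with 0.2–0.5 nM enzyme. […] Fluorescence was monitored, and Ki was obtained by the Horovitz–Levitzki method.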

rhMMP-12 = rhMMP-12 (Homo sapiens, UniProt P39900); test: MMP affinity determination; assay type: biochemical
Sequence of rhMMP-12 (P39900 106-470): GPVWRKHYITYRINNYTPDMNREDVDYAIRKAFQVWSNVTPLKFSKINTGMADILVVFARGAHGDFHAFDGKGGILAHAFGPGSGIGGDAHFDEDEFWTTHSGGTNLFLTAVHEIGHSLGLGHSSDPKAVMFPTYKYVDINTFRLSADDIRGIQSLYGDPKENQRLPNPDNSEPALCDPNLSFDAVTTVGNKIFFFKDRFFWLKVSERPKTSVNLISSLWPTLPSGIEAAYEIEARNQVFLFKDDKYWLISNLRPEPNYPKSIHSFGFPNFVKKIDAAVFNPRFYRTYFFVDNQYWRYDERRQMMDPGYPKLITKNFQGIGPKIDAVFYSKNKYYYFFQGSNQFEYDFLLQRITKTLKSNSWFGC
Method in brief: as §1

MMP-12 = MMP-12 (Mus musculus, UniProt P34960); test: 99mTc-AGA-2 binding specificity; conditions: co-incubation with 500-fold molar excess, P < 0.001
Sequence of MMP-12 (P34960 110-473): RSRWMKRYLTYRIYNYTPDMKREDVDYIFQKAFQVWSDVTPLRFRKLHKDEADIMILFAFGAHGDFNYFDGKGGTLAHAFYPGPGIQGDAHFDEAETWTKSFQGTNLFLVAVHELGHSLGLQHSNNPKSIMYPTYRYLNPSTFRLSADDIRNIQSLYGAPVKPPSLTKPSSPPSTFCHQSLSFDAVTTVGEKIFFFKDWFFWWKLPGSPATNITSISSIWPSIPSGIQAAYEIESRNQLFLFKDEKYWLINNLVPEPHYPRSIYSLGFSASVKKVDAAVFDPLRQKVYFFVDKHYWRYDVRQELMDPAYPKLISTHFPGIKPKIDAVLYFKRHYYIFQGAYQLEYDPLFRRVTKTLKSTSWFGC
Method in brief: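 Tissues came from Apoe−/− mice given angiotensin II (1,000 ng/kg/min) by subcutaneous minipump for 4 weeks. Tracer binding was compared in aneurysmal aorta and in normal-size infrarenal aorta, with or without MMP inhibitors.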

Q: Which results are given for `CC(C)C[C@H](CC(=O)NO)C(=O)N[C@@H](Cc1ccccc1)C(=O)O` [AGA]?
A: drop in potency for MMP-7 on ring opening from cyclic CGA to acyclic AGA (rhMMP-7): 10 fold; drop in potency for MMP-12 on ring opening from cyclic CGA to acyclic AGA (rhMMP-12; relative to CGA): 10 fold; effect on 99mTc-AGA-2 binding to AAA tissue (MMP-12): significantly reduced

Q: How did the “selectivity for rhMMP-12 relative to rhMMP-7” value (rhMMP-12; against rhMMP-7) turn out when `CC(C)C[C@H]1C(=O)N[C@H](C(=O)N[C@@H](CCC(=O)O)C(=O)O)Cc2ccc(cc2)OCCC[C@@H]1C(=O)NO` [CGA-1] was run?
A: at least 12 folds

Q: For `CC(C)C[C@H]1C(=O)N[C@H](C(=O)O)Cc2ccc(cc2)OCCC[C@@H]1C(=O)NO` [CGA], which “selectivity for rhMMP-12 relative to rhMMP-13” value (rhMMP-12; against rhMMP-13) is on record?
A: 28 folds

Q: `CNC(=O)[C@H](Cc1c[nH]c2ccccc12)NC(=O)[C@@H](CC(=O)NO)CC(C)C` [GM6001, reference compound] was tested. Which “effect on 99mTc-AGA-2 binding to AAA tissue” value (MMP-12) did it give?
A: significantly reduced
